Source: publication PMC8197731 (The journal of pain, 2021)
“Also recorded” adds a separate entry of the source.

Legend:
[1] = test system: WT and PAR3^−/− mice; type: in vivo, mouse
[2] = test system: WT and PAR3^−/− mice; type: in vivo, mouse; remark: listed apart in the source
Procedure, shortened: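 Eight-week-old male mice were primed by intraplantar injection and allowed to recover completely (14 d), then given 100 ng PGE2 into the same hind paw. Facial expressions were video-recorded with mice placed individually in 9×5×5 cm cubicles, using an adapted mouse grimace scale protocol. Scores were averaged per time point for each cohort, with 4 mice per genotype.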

[3] = test system: HEK293 cells not induced to express PAR3; assay: RTCA; type: cell-based; conditions: varying concentrations of C660; Cell Index
Procedure, shortened: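 Uninduced HEK293 Flp-In T-Rex cells were plated on poly-L-lysine E-plates in DMEM/F12 with 5% FBS, run alongside tetracycline-induced cells. Compound was added in quadruplicate at varying final concentrations once impedance stabilized (~6 h). Cell Index, calculated as (Zi−Z0)/15 Ω, was recorded every minute for 4 h, and peak changes after addition were taken.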

[4] = test system: WT and PAR3^−/− mice; assay: Thermal sensitivity; type: in vivo, mouse; conditions: C660, Hargreaves
[5] = test system: WT and PAR3^−/− mice; assay: Mechanical paw withdrawal threshold; type: in vivo, mouse
[6] = test system: lamina IIo neurons in lumbar segments of mouse spinal cord
[7] = test system: WT and PAR3^−/− mice; assay: Facial grimacing; type: in vivo, mouse; conditions: for facial grimacing, PAR3^−/− and WT / facial grimacing, WT and PAR3^−/−: male
[8] = test system: Murine PAR3; conditions: COS-7 cells transfected with murine PAR3; ref [47]; cited from earlier work
[9] = target: T1, human PAR3 (Homo sapiens, UniProt O00254); conditions: COS-7 cells transfected with human PAR3; ref [30]; cited from earlier work
T1 sequence (O00254 22-374): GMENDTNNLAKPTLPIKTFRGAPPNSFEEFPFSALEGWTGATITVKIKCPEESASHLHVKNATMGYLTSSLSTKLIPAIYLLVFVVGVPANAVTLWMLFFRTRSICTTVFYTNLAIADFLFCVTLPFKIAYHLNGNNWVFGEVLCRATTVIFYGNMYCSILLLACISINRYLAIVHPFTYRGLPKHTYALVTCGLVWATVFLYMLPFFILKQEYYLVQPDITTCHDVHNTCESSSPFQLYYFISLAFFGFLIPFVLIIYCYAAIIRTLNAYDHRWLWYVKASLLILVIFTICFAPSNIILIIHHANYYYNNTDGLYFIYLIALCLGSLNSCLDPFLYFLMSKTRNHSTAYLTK

[10] = test system: human A-498 carcinoma cells; conditions: ref [35]; cited from earlier work
[11] = test system: human smooth muscle cells; conditions: ref [6]; cited from earlier work
[12] = test system: rat astrocytes; conditions: ref [60]; cited from earlier work
[13] = test system: mouse lung fibroblasts; conditions: ref [35]; cited from earlier work
[14] = Solubility of the synthesized ligands; type: physicochemical; conditions: aqueous buffers (as printed for C751)
[15] = target: T1, human PAR3; assay: RTCA; type: cell-based
Procedure, shortened: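 HEK293 Flp-In T-Rex cells stably carrying human PAR3 were induced with tetracycline (0.3 or 1 μg/mL, 48 h), then plated on poly-L-lysine E-plates in DMEM/F12 with 5% FBS. At Cell Index stabilization (~6 h), compound was added in quadruplicate at varying final concentrations. CI was read every minute for 4 h. Peak CI changes were normalized to percent of the plate's peak response, and EC50 was fitted across multiple plates.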

[16] = primed with IL-6 0.1 ng, i.pl, PGE2 100 ng after 14 d, n = 4/group
[17] = C660 30 pmol intraplantar, WT male mice, n = 4/group
[18] = thrombin 10 units, i.pl, male, n = 4/group
[19] = thrombin 10 units, i.pl, male, n = 4/group, listed as thrombin
[20] = TFFLLR-NH2 100 μg, i.pl, male, n = 4/group
[21] = 2AT 30 pmol, hind paw, n = 4/group
[22] = primed with 2AT 30 pmol, i.pl, PGE2 100 ng after 14 d, n = 4/group

IL-6: inflammatory cytokine interleukin 6
hyperalgesic priming (paw withdrawal), PAR3^−/− vs WT [1, 16]: not significantly affected by PGE2 treatment in comparison to WT mice; also recorded: hyperalgesic priming was diminished as measured by mechanical hypersensitivity and grimacing in PAR3^−/− mice; also recorded: loss of hyperalgesic priming
hyperalgesic priming (facial grimacing), PAR3^−/− vs WT [2, 16]: not significantly affected by PGE2 treatment in comparison to WT mice; also recorded: hyperalgesic priming was diminished as measured by mechanical hypersensitivity and grimacing in PAR3^−/− mice

TFRGAPPNSFEEF-pego3-Hdc [Compound C660]
RTCA response, cells not induced to express PAR3 [3]: did not show a response; also recorded: absent when PAR3 is not expressed
heat sensitivity [4]: did not note any changes in heat sensitivity in either strain of mice
paw withdrawal threshold, PAR3^−/− ([5]; C660 30 pmol intraplantar, PAR3^−/− male mice, n = 4/group): induces mechanical hypersensitivity and facial grimacing in WT but not PAR3^−/− mice; also recorded: significantly reduced paw withdrawal thresholds in the WT but not PAR3^−/− group; also recorded: little acute effect; also recorded: absent in PAR3 deficient mice
duration of mechanical hypersensitivity, WT [5, 17]: up to 24 hrs
paw withdrawal threshold, WT [5, 17]: induced mechanical hypersensitivity; also recorded: significantly reduced paw withdrawal thresholds; also recorded: prolonged mechanical hypersensitivity
hyperalgesic priming (paw withdrawal), PAR3^−/− ([1]; primed with C660 30 pmol, PGE2 100 ng i.pl after 14 days, PAR3^−/−, n = 4/group): partially attenuated in PAR3^−/− cohort; also recorded: greatly reduced
hyperalgesic priming (paw withdrawal), WT ([1]; primed with C660 30 pmol, PGE2 100 ng i.pl after 14 days, WT, n = 4/group): caused hyperalgesic priming in WT mice
mEPSC amplitude [6]: no change in amplitude
mEPSC frequency [6]: increased the frequency of mEPSCs
affective (grimace) response to PGE2 after priming, WT vs PAR3^−/− ([2]; primed with C660 30 pmol, PGE2 100 ng i.pl after 14 days): robust affective response in WT but not PAR3^−/− mice
facial grimacing overall effect size, WT vs PAR3^−/− ([7]; C660 30 pmol intraplantar, 24 hr period, n = 4/group): did not differ significantly between groups
facial grimacing, PAR3^−/− ([7]; C660 30 pmol intraplantar, PAR3^−/− mice): facial grimacing in WT but not PAR3^−/− mice; also recorded: little acute effect
facial grimacing, WT [7, 17]: transient increase in facial grimacing was observed with the WT cohort at the 1 hr time point; also recorded: noted in WT mice, although changes were transient

Thrombin
mechanical hypersensitivity, PAR3^−/− vs WT [5, 18]: significantly greater in PAR3^−/− mice at 1, 3, and 5 hours post-injection
mechanical hypersensitivity, WT and PAR3^−/− [5, 18]: induced lasting mechanical hypersensitivity in both WT and PAR3^−/− mice
mechanical hypersensitivity, PAR3^−/− vs WT [5, 19]: significantly more robust and prolonged in PAR3^−/− mice
mechanical hypersensitivity, WT and PAR3^−/− [5, 19]: induced mechanical hypersensitivity in both WT and PAR3^−/−
signaling, murine PAR3 [8]: unable to signal on its own in response to thrombin
phosphoinositide signaling, human PAR3 [9]: able to trigger robust phosphoinositide signaling
duration of facial grimacing, PAR3^−/− ([7]; thrombin 10 units, i.pl, PAR3^−/−): up to 5 hours
facial grimacing, PAR3^−/− and WT ([7]; thrombin 10 units, i.pl, n = 4/group): significantly increased facial grimacing in PAR3^−/− but not WT mice

AYPGKF-NH2 [reference compound]
paw withdrawal threshold, WT and PAR3^−/− ([5]; AYPGKF-NH2 100 μg, hind paw, male, n = 4/group): did not significantly change withdrawal thresholds and grimacing in WT while a transient effect was seen in PAR3^−/− mice; also recorded: did not change significantly in both WT and PAR3^−/− mice groups
facial grimacing, PAR3^−/−, 1 hr ([7]; AYPGKF-NH2 100 μg, i.pl, PAR3^−/−, 1 hr post-injection, n = 4/group): transiently increased
facial grimacing, WT and PAR3^−/− ([7]; AYPGKF-NH2 100 μg, i.pl, n = 4/group): did not significantly change withdrawal thresholds and grimacing in WT while a transient effect was seen in PAR3^−/− mice

carrageenan
acute response, WT vs PAR3^−/− ([5]; carrageenan, male mice (Supplementary Fig. S5A–B)): male WT and PAR3^−/− mice responded similarly to the inflammagen acutely
acute response and hyperalgesic priming, female ([1]; carrageenan, 8-week old female mice (Supplementary Fig. S6A–D)): loss of hyperalgesic priming occurred in both male and female mice
hyperalgesic priming, PAR3^−/− vs WT, male ([1]; primed with carrageenan, male mice (Supplementary Fig. S5C–D)): hyperalgesic priming was again reduced in the PAR3^−/− mice; also recorded: loss of hyperalgesic priming

TFFLLR-NH2 [reference compound]
mechanical hypersensitivity, PAR3^−/− vs WT [5, 20]: significantly more robust and prolonged in PAR3^−/− mice; also recorded: more marked in the latter group. Cumulatively, the genotypic differences throughout 48 hours post-injection were significant
mechanical withdrawal threshold, WT and PAR3^−/− [5, 20]: induced mechanical hypersensitivity in both WT and PAR3^−/−; also recorded: significantly reduced mechanical withdrawal thresholds in WT and PAR3^−/− mice
duration of facial grimacing, PAR3^−/− ([7]; TFFLLR-NH2 100 μg, i.pl, PAR3^−/−): up to 5 hours
facial grimacing, PAR3^−/− and WT ([7]; TFFLLR-NH2 100 μg, i.pl, n = 4/group): induced prolonged facial grimacing in PAR3^−/− but not WT mice

2-aminothiazo-4-yl-LIGRL-NH2 [Compound 2AT, reference compound]
mechanical hypersensitivity, WT and PAR3^−/− ([5]; 2AT 30 pmol, hind paw, male, n = 4/group): significantly increased (A) mechanical hypersensitivity; also recorded: did not show any differences in acute responses in PAR3^−/− mice
duration of mechanical hypersensitivity, WT and PAR3^−/− [5, 21]: up to 5 hours
duration of mechanical hyperalgesia after PGE2 (priming), WT ([1]; primed with 2AT 30 pmol, i.pl, PGE2 100 ng after 14 d, WT): up to 24 hours
mechanical hyperalgesia after PGE2 (priming), WT and PAR3^−/− [1, 22]: profound deficit in priming in the PAR3^−/− mice; also recorded: robust in the WT group only; also recorded: loss of hyperalgesic priming
priming effect size (von Frey), WT vs PAR3^−/− ([1]; primed with 2AT 30 pmol, i.pl, PGE2 100 ng after 14 d, unpaired t-test): significant genotype difference between WT and PAR3^−/− groups
facial grimacing after PGE2 (priming), WT and PAR3^−/− [2, 22]: increased in both groups
facial grimacing, WT and PAR3^−/− [7, 21]: significantly increased (A) mechanical hypersensitivity (B) and facial grimacing
duration of facial grimacing, WT and PAR3^−/− [7, 21]: up to 5 hours

TFRGAP
ERK activation, A-498 cells [10]: induced extracellular regulated kinase (ERK) activation via PAR1 rather than PAR3
Ca2+ response in human smooth muscle cells [11]: elicited a Ca^2+ response in rat astrocytes [60] and human smooth muscle cells
Ca2+ response in rat astrocytes [12]: elicited a Ca^2+ response in rat astrocytes
ERK activation, mouse lung fibroblasts [13]: induced extracellular regulated kinase (ERK) activation via PAR1 rather than PAR3

TFRGAPPNSFEEF-pego3-KLIPAIYLLVFVVGV-amide [Compound C751]
solubility [14]: low solubility

TFRGAPPNSFEEF-pego3-KRRPAIYLLVFVVGV-amide [Compound C752]
activity in RTCA [15]: not active
solubility [14]: improved

NC1=N[C@H](O)[C@H]2[C@H]3O[C@]4(O)O[C@@H]([C@@H](O)[C@@]2(N1)[C@@H]4O)[C@]3(O)CO [Tetrodotoxin (TTX), Tetrodotoxin, reference compound]
effect of TTX on C660-induced increase of synaptic event frequency [6]: did not influence the effect of C660 on the increased frequency of synaptic events
